# Reference: ChEMBL document CHEMBL2086340, “Synthesis and biological evaluation of 2-benzylamino-4(5)-(6-methylpyridin-2-yl)-5(4)-([1,2,4]triazolo[1,5-a]-pyridin-6-yl)thiazoles as transforming growth factor-β type 1 receptor kinase inhibitors” (Eur J Med Chem, 2012)
# Tests used:
# [1] = molecular target: Mitogen-activated protein kinase 14 (Homo sapiens, UniProt Q16539); test: Inhibition of human recombinant p38alpha expressed in Escherichia coli using ATF2 as a substrate by radioisotopic protein kinase assay
# Mitogen-activated protein kinase 14, sequence (Q16539 whole entry, the tested form may be a part): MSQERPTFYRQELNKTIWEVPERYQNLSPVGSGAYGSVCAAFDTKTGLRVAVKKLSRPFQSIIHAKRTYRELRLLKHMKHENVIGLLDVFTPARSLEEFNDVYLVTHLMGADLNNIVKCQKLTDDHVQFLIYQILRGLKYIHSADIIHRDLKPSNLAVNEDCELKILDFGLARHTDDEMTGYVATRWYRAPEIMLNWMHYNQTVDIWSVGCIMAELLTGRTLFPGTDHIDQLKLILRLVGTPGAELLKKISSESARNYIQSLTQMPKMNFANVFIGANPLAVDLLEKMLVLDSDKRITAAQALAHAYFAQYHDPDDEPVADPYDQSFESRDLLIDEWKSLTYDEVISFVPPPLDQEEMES
# TGF-beta receptor type-1 = molecular target: T1, TGF-beta receptor type-1 (Homo sapiens, UniProt P36897); test: Inhibition of human recombinant GST-fused ALK5 expressed in Sf9 cells using casein as a substrate by radioisotopic protein kinase assay
# T1 sequence (P36897 whole entry): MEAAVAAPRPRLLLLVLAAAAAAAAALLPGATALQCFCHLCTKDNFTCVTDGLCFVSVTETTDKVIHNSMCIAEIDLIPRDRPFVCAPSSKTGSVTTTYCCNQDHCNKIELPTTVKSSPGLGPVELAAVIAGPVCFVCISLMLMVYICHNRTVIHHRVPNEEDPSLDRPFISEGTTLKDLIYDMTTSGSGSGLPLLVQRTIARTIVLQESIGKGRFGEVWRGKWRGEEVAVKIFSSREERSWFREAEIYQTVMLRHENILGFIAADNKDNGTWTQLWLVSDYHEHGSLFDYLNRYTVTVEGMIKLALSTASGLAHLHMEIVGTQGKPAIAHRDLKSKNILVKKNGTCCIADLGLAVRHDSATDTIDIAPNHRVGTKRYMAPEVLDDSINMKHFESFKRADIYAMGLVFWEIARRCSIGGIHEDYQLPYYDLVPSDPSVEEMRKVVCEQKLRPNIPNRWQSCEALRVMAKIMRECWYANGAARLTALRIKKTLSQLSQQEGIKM
# Homo sapiens = species: Homo sapiens; test: Selectivity index, ratio of IC50 for human recombinant p38alpha to IC50 for human recombinant ALK5
# In short: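 Index is IC50(p38α)/IC50(ALK5), each from a radioisotopic ³³P protein kinase assay run by a contract lab. The p38α was untagged human recombinant protein expressed in E. coli and purified on Ni–NTH–agarose, with ATF2 as substrate. The ALK5 kinase domain was human recombinant GST-fusion protein from baculovirus-infected Sf9 cells, with casein as substrate.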
compound,measurement,setting,value
Cc1cccc(-c2nc(NCc3cccc(OC(F)(F)F)c3)sc2-c2ccc3ncnn3c2)n1,IC50,[1],7390 nM
same,IC50,TGF-beta receptor type-1,19.3 nM
same,Ratio IC50,Homo sapiens,383
Cc1cccc(-c2nc(NCc3ccc(C#N)cc3)sc2-c2ccc3ncnn3c2)n1,IC50,[1],> 10000 nM
same,IC50,TGF-beta receptor type-1,30.8 nM
same,Ratio IC50,Homo sapiens,> 325
Cc1cccc(-c2sc(NCc3ccccc3F)nc2-c2ccc3ncnn3c2)n1,IC50,[1],> 10000 nM
same,IC50,TGF-beta receptor type-1,21.2 nM
same,Ratio IC50,Homo sapiens,> 472
Cc1cccc(-c2nc(NCc3cccc(F)c3)sc2-c2ccc3ncnn3c2)n1,IC50,[1],3530 nM
same,IC50,TGF-beta receptor type-1,7.01 nM
same,Ratio IC50,Homo sapiens,504
Cc1cccc(-c2nc(NCc3cccc(Cl)c3Cl)sc2-c2ccc3ncnn3c2)n1,IC50,[1],> 10000 nM
same,IC50,TGF-beta receptor type-1,34.3 nM
same,Ratio IC50,Homo sapiens,> 292
Cc1ccc(CNc2nc(-c3cccc(C)n3)c(-c3ccc4ncnn4c3)s2)cc1,IC50,[1],> 10000 nM
same,IC50,TGF-beta receptor type-1,8.75 nM
same,Ratio IC50,Homo sapiens,> 1140
COc1cccc(CNc2nc(-c3cccc(C)n3)c(-c3ccc4ncnn4c3)s2)c1OC,IC50,[1],> 10000 nM
same,IC50,TGF-beta receptor type-1,43.5 nM
same,Ratio IC50,Homo sapiens,> 230
COc1cc(CNc2nc(-c3cccc(C)n3)c(-c3ccc4ncnn4c3)s2)cc(OC)c1,IC50,[1],7990 nM
same,IC50,TGF-beta receptor type-1,16.5 nM
same,Ratio IC50,Homo sapiens,484
Cc1cccc(-c2sc(NCc3cccc(C#N)c3)nc2-c2ccc3ncnn3c2)n1,IC50,[1],> 10000 nM
same,IC50,TGF-beta receptor type-1,25.1 nM
same,Ratio IC50,Homo sapiens,> 398
Cc1cccc(-c2nc(NCc3cccc(C)c3C)sc2-c2ccc3ncnn3c2)n1,IC50,[1],> 10000 nM
same,IC50,TGF-beta receptor type-1,22.1 nM
same,Ratio IC50,Homo sapiens,> 452
Cc1cc(C)cc(CNc2nc(-c3cccc(C)n3)c(-c3ccc4ncnn4c3)s2)c1,IC50,[1],> 10000 nM
same,IC50,TGF-beta receptor type-1,22 nM
same,Ratio IC50,Homo sapiens,> 455
Cc1cccc(-c2sc(NCc3ccccc3)nc2-c2ccc3ncnn3c2)n1,IC50,[1],8820 nM
same,IC50,TGF-beta receptor type-1,24.5 nM
same,Ratio IC50,Homo sapiens,360
Cc1cccc(-c2nc(NCc3cc(Cl)cc(Cl)c3)sc2-c2ccc3ncnn3c2)n1,IC50,[1],> 10000 nM
same,IC50,TGF-beta receptor type-1,15.1 nM
same,Ratio IC50,Homo sapiens,> 662
Cc1cccc(-c2nc(NCc3ccccc3OC(F)(F)F)sc2-c2ccc3ncnn3c2)n1,IC50,[1],> 10000 nM
same,IC50,TGF-beta receptor type-1,35.9 nM
same,Ratio IC50,Homo sapiens,> 279
COc1ccc(CNc2nc(-c3cccc(C)n3)c(-c3ccc4ncnn4c3)s2)cc1OC,IC50,[1],> 10000 nM
same,IC50,TGF-beta receptor type-1,47.7 nM
same,Ratio IC50,Homo sapiens,> 210
Cc1cccc(-c2nc(NCc3ccc(OC(F)(F)F)cc3)sc2-c2ccc3ncnn3c2)n1,IC50,[1],> 10000 nM
same,IC50,TGF-beta receptor type-1,60.9 nM
same,Ratio IC50,Homo sapiens,> 164
Cc1cccc(-c2[nH]c(Cc3cccc(C(N)=O)c3)nc2-c2ccc3nccnc3c2)n1,Ratio IC50,Homo sapiens,28
Cc1cccc(-c2nc(NCc3ccccc3F)sc2-c2ccc3ncnn3c2)n1,IC50,[1],> 10000 nM
same,IC50,TGF-beta receptor type-1,10.4 nM
same,Ratio IC50,Homo sapiens,> 962
Cc1cccc(-c2nc(NCc3ccc(C(N)=O)cc3)sc2-c2ccc3ncnn3c2)n1,IC50,[1],> 10000 nM
same,IC50,TGF-beta receptor type-1,25.7 nM
same,Ratio IC50,Homo sapiens,> 389
Cc1cccc(CNc2nc(-c3cccc(C)n3)c(-c3ccc4ncnn4c3)s2)c1,IC50,[1],5370 nM
same,IC50,TGF-beta receptor type-1,11.2 nM
same,Ratio IC50,Homo sapiens,479
Cc1cccc(-c2nc(NCc3ccc(Cl)cc3)sc2-c2ccc3ncnn3c2)n1,IC50,[1],> 10000 nM
same,IC50,TGF-beta receptor type-1,15.8 nM
same,Ratio IC50,Homo sapiens,> 633
Cc1cccc(-c2nc(NCc3ccccc3C)sc2-c2ccc3ncnn3c2)n1,IC50,[1],> 10000 nM
same,IC50,TGF-beta receptor type-1,16.9 nM
same,Ratio IC50,Homo sapiens,> 592
Cc1cccc(-c2nc(NCc3cccc(C#N)c3)sc2-c2ccc3ncnn3c2)n1,IC50,[1],3780 nM
same,IC50,TGF-beta receptor type-1,9.26 nM
same,Ratio IC50,Homo sapiens,408
Cc1cccc(-c2nc(NCc3cccc(Cl)c3)sc2-c2ccc3ncnn3c2)n1,IC50,[1],3280 nM
same,IC50,TGF-beta receptor type-1,10.2 nM
same,Ratio IC50,Homo sapiens,322
Cc1cccc(-c2nc(NCc3cccc(C(N)=O)c3)sc2-c2ccc3ncnn3c2)n1,IC50,[1],6190 nM
same,IC50,TGF-beta receptor type-1,13.6 nM
same,Ratio IC50,Homo sapiens,455
Cc1cccc(-c2nc(NCc3ccc(F)cc3)sc2-c2ccc3ncnn3c2)n1,IC50,[1],9200 nM
same,IC50,TGF-beta receptor type-1,8.61 nM
same,Ratio IC50,Homo sapiens,1070
COc1ccc(CNc2nc(-c3cccc(C)n3)c(-c3ccc4ncnn4c3)s2)cc1,IC50,[1],> 10000 nM
same,IC50,TGF-beta receptor type-1,24.3 nM
same,Ratio IC50,Homo sapiens,> 412
Cc1cccc(-c2nc(NCc3cc(F)cc(F)c3)sc2-c2ccc3ncnn3c2)n1,IC50,[1],3820 nM
same,IC50,TGF-beta receptor type-1,8.92 nM
same,Ratio IC50,Homo sapiens,428
Cc1cccc(-c2nc(NCc3ccccc3Cl)sc2-c2ccc3ncnn3c2)n1,IC50,[1],5860 nM
same,IC50,TGF-beta receptor type-1,15.5 nM
same,Ratio IC50,Homo sapiens,378
Cc1cccc(-c2nc(NCc3ccc(Cl)c(Cl)c3)sc2-c2ccc3ncnn3c2)n1,IC50,[1],> 10000 nM
same,IC50,TGF-beta receptor type-1,21.9 nM
same,Ratio IC50,Homo sapiens,> 457
COc1cccc(CNc2nc(-c3cccc(C)n3)c(-c3ccc4ncnn4c3)s2)c1,IC50,[1],> 10000 nM
same,IC50,TGF-beta receptor type-1,11.4 nM
same,Ratio IC50,Homo sapiens,> 877
Cc1cccc(-c2nc(NCc3ccccc3)sc2-c2ccc3ncnn3c2)n1,IC50,[1],5530 nM
same,IC50,TGF-beta receptor type-1,11.3 nM
same,Ratio IC50,Homo sapiens,489
Cc1cccc(-c2sc(NCc3cccc(C(N)=O)c3)nc2-c2ccc3ncnn3c2)n1,IC50,[1],> 10000 nM
same,IC50,TGF-beta receptor type-1,12 nM
same,Ratio IC50,Homo sapiens,> 833
Cc1cccc(-c2nc(NCc3cccc(F)c3F)sc2-c2ccc3ncnn3c2)n1,IC50,[1],7200 nM
same,IC50,TGF-beta receptor type-1,29.4 nM
same,Ratio IC50,Homo sapiens,245
Cc1cccc(-c2nc(NCc3ccc(F)c(F)c3)sc2-c2ccc3ncnn3c2)n1,IC50,[1],3580 nM
same,IC50,TGF-beta receptor type-1,7.43 nM
same,Ratio IC50,Homo sapiens,482
